High-throughput results: PubChem, several laboratories
An excerpt weighted towards active compounds, which were near 2.1% of everything screened.
STK33 kinase inh: human STK33 kinase inhibition. purified STK33, MBP phosphorylation, ADP-Glo luminescence. inhibition, % at 10 µM. hit rate 0.073% among 320,000;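 active = inhibition at or above 25%, using the most active replicate where run in duplicate; inactive = inhibition below 25%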
GSK3beta inhib: blocks human GSK3beta kinase activity; P49841; GST-GSK3beta kinase, ADP-Glo luminescence, 60 min; stronger effect = lower value; activity score (negative = inhibition), % at 10 µM; hit rate 0.038% among 300,000; AID 2097;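 active = more than half of replicate wells score below -50%, meaning over 50% inhibition versus plate controls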;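 also: 0% = median DMSO wells and -100% = median GW8510 positive control wells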
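Assay system: GST-fused GSK3beta enzyme, cell-free / Medium: Tris pH 7.5 buffer with MgCl2, DTT, BSA, heparin / Also added: peptide substrate plus 25 µM ATP (final) / Compound: 10 µM single point / Timing: kinase reaction with compound 60 min at room temperature / Detection: ADP-Glo luminescence / Benchmarks: DMSO neutral wells and GW8510 at 20 µM as positive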
MEKK2wt PB1 HTS: raises or lowers MEK5 binding to wildtype human MEKK2 PB1 domain. Q9Y2U5. binding response (% of control), % at 10 µM. bead flow cytometry, Alexa488-MEK5 binding to MEKK2 WT; actives lie on both sides. hit rate 1.1% among 290,000; in the data active = binding response below about 67% or above about 130%
MEKK3 PB1 HTS: raises or lowers MEK5 binding to the human MEKK3 PB1 domain. Q99759. bead-based flow cytometry, Alexa488-MEK5 binding to MEKK3; actives lie on both sides; 0 = blocked by unlabeled MEK5, 100 = vehicle. binding response (% of control), % at 10 µM. hit rate 1.4% among 290,000. AID 1529;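 active = binding response more than 3 SD above or below the average of its plate-row segment, actives on both sides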;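 also: Alexa488 bead fluorescence after subtracting the streptavidin-only scavenger bead signal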
Target sequence (Q99759 whole entry, looked up, the tested form may be a part): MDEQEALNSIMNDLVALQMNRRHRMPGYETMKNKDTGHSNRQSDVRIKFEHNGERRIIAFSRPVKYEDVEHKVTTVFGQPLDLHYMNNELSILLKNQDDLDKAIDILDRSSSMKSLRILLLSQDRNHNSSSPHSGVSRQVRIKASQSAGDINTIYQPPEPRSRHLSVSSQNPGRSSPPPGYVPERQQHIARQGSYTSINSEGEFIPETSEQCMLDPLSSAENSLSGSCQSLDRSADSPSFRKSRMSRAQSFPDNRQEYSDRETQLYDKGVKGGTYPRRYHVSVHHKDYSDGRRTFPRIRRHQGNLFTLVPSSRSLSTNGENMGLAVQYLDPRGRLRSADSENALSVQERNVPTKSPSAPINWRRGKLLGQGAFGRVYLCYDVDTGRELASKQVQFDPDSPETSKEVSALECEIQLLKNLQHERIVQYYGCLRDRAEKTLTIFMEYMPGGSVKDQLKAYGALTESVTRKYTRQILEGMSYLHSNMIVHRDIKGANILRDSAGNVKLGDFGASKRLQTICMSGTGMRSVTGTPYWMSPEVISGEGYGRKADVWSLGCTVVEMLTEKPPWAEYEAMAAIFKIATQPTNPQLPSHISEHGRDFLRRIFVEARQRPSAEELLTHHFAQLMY
GSK3A inh: blocks human GSK-3 alpha kinase | P49840 | ADP-Glo luminescence, 60 min | hit rate 0.1% among 320,000 | inhibition, % at 10 µM;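 active = more than half of replicates show inhibition above 20%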;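 also: GST-tagged GSK-3 alpha with peptide substrate and 25 µM ATP; 0% = DMSO neutral wells and 100% = GW8510 positive control wells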
MEKK2 mut-MEK5: signal of MEK5 binding to mutant human MEKK2 PB1 domain. hit rate 0.35% among 290,000. percent response, % at 10 µM. bead flow cytometry, Alexa488-MEK5 binding to MEKK2 mutant; in the data active = percent response above about 24%, passing the limit was not always enough
* marks the source's active call; other numbers are inactive results; [ ] = dose if it differs, or a comment.

Results for Nc1nonc1-n1nnc(C(=O)N/N=C/c2ccccc2F)c1CN1CCc2ccccc21 ?
STK33 kinase inh: 1; GSK3beta inhib: -50*; MEKK2wt PB1 HTS: 91; MEKK3 PB1 HTS: 98; GSK3A inh: 0; MEKK2 mut-MEK5: -2

Results for N#Cc1ccccc1S(=O)(=O)N1CCN(CC(=O)NCC2(N3CCOCC3)CCCCC2)CC1 ?
STK33 kinase inh: -3; GSK3A inh: 10

How did CCOC(=O)c1c(C)[nH]c(C)c1S(=O)(=O)NCCc1cccs1 do in these assays?
STK33 kinase inh: -1; GSK3beta inhib: -1; MEKK2wt PB1 HTS: 104; MEKK3 PB1 HTS: 104; GSK3A inh: 3; MEKK2 mut-MEK5: 4

Results for COc1ccc(-n2nc3c(N4CCC(C(=O)N5CCC(C)CC5)CC4)nnc(C)c3c2C)cc1 ?
STK33 kinase inh: -1; GSK3beta inhib: 0; MEKK2wt PB1 HTS: 476*; MEKK3 PB1 HTS: 139*; GSK3A inh: 0; MEKK2 mut-MEK5: 920*

What do the screens show for `CN(C)S(=O)(=O)c1cccc(NC(=S)Nc2ccc3cn[nH]c3c2)c1`?
STK33 kinase inh: 48*; GSK3beta inhib: -1; MEKK2wt PB1 HTS: 94; MEKK3 PB1 HTS: 93; GSK3A inh: 22; MEKK2 mut-MEK5: -4

What do the screens show for `CCOC(=O)C1=C(C)Nc2ncnn2C1c1cccs1` (stereo not given)?
STK33 kinase inh: 0; GSK3beta inhib: -14; MEKK2wt PB1 HTS: 94; MEKK3 PB1 HTS: 100; MEKK2 mut-MEK5: -1

How did O=C(CN1CCCC1)NC12CC3CC(CC(C3)C1)C2 do in these assays?
STK33 kinase inh: -1; GSK3beta inhib: 2; MEKK2wt PB1 HTS: 94; MEKK3 PB1 HTS: 98; GSK3A inh: 0; MEKK2 mut-MEK5: -2

What do the screens show for `Cc1cccc(N2CC(C(=O)O)CC2=O)c1C` (stereo not given)?
STK33 kinase inh: -2; GSK3beta inhib: -1; MEKK2wt PB1 HTS: 95; MEKK3 PB1 HTS: 99; GSK3A inh: 4; MEKK2 mut-MEK5: 16

What do the screens show for `CN(C)C=NC(=O)/C(C#N)=C1\CCc2ccccc2N1`?
STK33 kinase inh: 10; GSK3beta inhib: -34; MEKK2wt PB1 HTS: 105; MEKK3 PB1 HTS: 100; GSK3A inh: 52*; MEKK2 mut-MEK5: 0

How did COc1cc(/C=C/C(=O)Nc2ccc(N3CCCCC3)c(S(=O)(=O)Nc3ccccc3Cl)c2)cc(OC)c1OC do in these assays?
STK33 kinase inh: -2; GSK3beta inhib: 0; MEKK2wt PB1 HTS: 32*; MEKK3 PB1 HTS: 110; GSK3A inh: -3; MEKK2 mut-MEK5: 26

Results for Cc1ccccc1CN1CCC(n2nccc2NC(=O)CCOc2ccccc2)CC1 ?
STK33 kinase inh: -1; MEKK2wt PB1 HTS: 106; MEKK3 PB1 HTS: 97; GSK3A inh: 1; MEKK2 mut-MEK5: 0

What do the screens show for `CSc1nc(NCC(C)O)c2c3c(sc2n1)CN(C)CC3` (stereo not given)?
STK33 kinase inh: 4; GSK3beta inhib: -54*; MEKK2wt PB1 HTS: 103; MEKK3 PB1 HTS: 100; GSK3A inh: 48; MEKK2 mut-MEK5: 4

Results for Clc1nc(N2CCOCC2)ncc1Br ?
STK33 kinase inh: -2; GSK3beta inhib: 0; MEKK2wt PB1 HTS: -4.0*; MEKK3 PB1 HTS: 91; GSK3A inh: -1; MEKK2 mut-MEK5: 2

How did CN1CCCC1CCNc1ccc2sc3ccccc3c(=O)c2c1 (stereo not given) do in these assays?
STK33 kinase inh: 44*; GSK3beta inhib: -5; MEKK2wt PB1 HTS: 121; MEKK3 PB1 HTS: 103; GSK3A inh: 15; MEKK2 mut-MEK5: 4

What do the screens show for `N#CC(C#N)=C(Nc1ccc(F)cc1)SCc1cccc(F)c1`?
STK33 kinase inh: 0; GSK3beta inhib: 4; MEKK2wt PB1 HTS: 4.0*[inhibitor]; MEKK3 PB1 HTS: 3.0*[inhibitor]; GSK3A inh: -1; MEKK2 mut-MEK5: -16

How did Cc1cc(NC(=O)c2cc(-c3ccccc3)on2)n(-c2ccccc2)n1 do in these assays?
STK33 kinase inh: -1; GSK3beta inhib: 1; MEKK2wt PB1 HTS: 101; MEKK3 PB1 HTS: 106; GSK3A inh: 0; MEKK2 mut-MEK5: 3

How did Cc1cccc(Nc2nc(N)c([N+](=O)[O-])c(NCCO)n2)c1 do in these assays?
STK33 kinase inh: 16; GSK3beta inhib: -45; MEKK2wt PB1 HTS: 97; MEKK3 PB1 HTS: 93; GSK3A inh: 64*; MEKK2 mut-MEK5: -8

Results for N#CCCSc1ccccc1NC(=O)c1cc(=O)c2ccccc2o1 ?
STK33 kinase inh: 3; GSK3beta inhib: -1; MEKK2wt PB1 HTS: 96; MEKK3 PB1 HTS: 98; GSK3A inh: -1; MEKK2 mut-MEK5: 4

How did CCN(CC)CCCNc1nc(SC)nc2sc3c(c12)CCN(C)C3 do in these assays?
STK33 kinase inh: 4; GSK3beta inhib: 1; MEKK2wt PB1 HTS: 153*; MEKK3 PB1 HTS: 99; GSK3A inh: 18; MEKK2 mut-MEK5: 30*

What do the screens show for `COC(=O)C[C@H]1c2ccccc2S(=O)(=O)N1C(C)C`?
STK33 kinase inh: -1; GSK3beta inhib: 5; MEKK2wt PB1 HTS: 98; MEKK3 PB1 HTS: 99; GSK3A inh: -3; MEKK2 mut-MEK5: 0

Results for CCc1nnc(N/N=C/c2cc(Br)c(O)cc2O)n1N ?
STK33 kinase inh: 1; GSK3beta inhib: 0; MEKK2wt PB1 HTS: 91; MEKK3 PB1 HTS: 92; GSK3A inh: -5; MEKK2 mut-MEK5: 1

Results for Cc1ccccc1Cc1c(C)nc2nc(SCC(=O)NCCCN3CCCC3)nn2c1C ?
STK33 kinase inh: -1; MEKK2wt PB1 HTS: 136*; MEKK3 PB1 HTS: 105; GSK3A inh: 0; MEKK2 mut-MEK5: 19

How did CC(=O)NCCn1c(C)cc2ccccc21 do in these assays?
STK33 kinase inh: 1; GSK3beta inhib: -2; MEKK2wt PB1 HTS: 106; MEKK3 PB1 HTS: 101; GSK3A inh: 1; MEKK2 mut-MEK5: 5

How did CC(=O)c1cc(-c2ccc(F)cc2)n(CCC(=O)Nc2cc(C)[nH]n2)c1C do in these assays?
STK33 kinase inh: 0; GSK3beta inhib: 1; MEKK2wt PB1 HTS: 112; MEKK3 PB1 HTS: 107; GSK3A inh: 56*; MEKK2 mut-MEK5: 10

What do the screens show for `CC1CN(S(=O)(=O)c2ccc(C(=O)N(CCCN(C)C)c3nc4cc5c(cc4s3)OCCO5)cc2)CC(C)O1` (stereo not given)?
STK33 kinase inh: 0; GSK3beta inhib: -1; GSK3A inh: 0

What do the screens show for `CCC(C)Nc1nc(N)c([N+](=O)[O-])c(Nc2ccccc2OC)n1` (stereo not given)?
STK33 kinase inh: 1; GSK3beta inhib: -55*; MEKK2wt PB1 HTS: 104; MEKK3 PB1 HTS: 107; GSK3A inh: 66*; MEKK2 mut-MEK5: 6
